This note sets out measurements from ChEMBL document CHEMBL1124869, “Synthesis and anti-HIV activity of several 2'-fluoro-containing pyrimidine nucleosides” (J Med Chem, 1990).

In brackets after ≈: the same amount, converted by molar mass. Several values for one entry are separate records, joined by “and”; a condition that tells them apart may be missing. Equal values may be shown once.

For data set [1], the system named is CCRF-CEM. The experiment in a line: Cellular toxicity was measured in CEM cells after 8 days.50 tissue culture infectious doses were used. The data set is classed as functional, Homo sapiens.
The test system of data set [2] is CCRF-CEM. The experiment in a line: Antiviral test was performed against HIV (LAV strain) on CEM cells using 50 tissue culture infectious units. The format is functional. Particulars: Homo sapiens, read-out: ID50 (the source's name). The procedure, abridged:
(§1)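 CEM-SS T cells infected with HIV-1 LAV strain. Inoculum was 50 or 30 tissue culture infectious units, depending on the assay. Viral replication was read as p24 core antigen in the culture supernatant by sandwich ELISA. Activity is expressed as 50% inhibitory dose (ID50) and 50% tissue culture inhibitory dose (TCID50).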

Data set [3] concerns CCRF-CEM. The data set can be described thus: Antiviral test was performed against HIV (LAV strain) on CEM cells using 30 tissue culture infectious units. The data set is classed as functional, Homo sapiens. The procedure, abridged:
as §1

Data set [4] concerns T-cell. The data set can be described thus: (§2) In vitro Antiviral activity against T-cell lines. The format is functional, Homo sapiens. The procedure, abridged:
(§3)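 Freshly isolated T cells were stimulated with PHA mitogen and then infected with HIV HTLV-IIIB. Antiviral endpoint was p24 antigen at 10 days postinfection. Cell viability served as the toxicity endpoint.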

Data set [5] has as its system U-937. The data set can be described thus: (§4) In vitro Antiviral activity against U937 cell lines. The data set is classed as functional, Homo sapiens.
For data set [6], the system named is PBL. The data set can be described thus: (§5) In vitro Antiviral activity against PBL cell lines. The data set is classed as functional, Homo sapiens.
Data set [7] deals with Mo. The experiment in a line: (§6) In vitro Antiviral activity against MO cell lines. The data set is classed as functional, Homo sapiens. An outline of the steps: (§7)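 Freshly isolated monocyte/macrophage cells were infected with the monocytotropic HIV Pan Data Strain (PDS). Antiviral endpoint was p24 viral antigen.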
Data set [8] has as its system PBL. The data set is described as §5. The data set is classed as functional. To be noted: Homo sapiens, read-out: ID50.
Data set [9] deals with T-cell. The description is as §2. The data set is classed as functional. To be noted: Homo sapiens, read-out: ID50 (the source's name). An outline of the steps:
as §3

Data set [10] is filed under the species Homo sapiens. The data set can be described thus: Bone marrow toxicity was measured against human colony forming units-granulocyte monocyte (CFU-GM), concentration is 10.0 uM. An outline of the steps:
(§8)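 Colony formation by normal human granulocyte-monocyte progenitors (CFU-GM) was scored in the presence of 0.1, 1.0 or 10.0 μM drug. Results are given as percent colony survival relative to control, mean ± deviation.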

Data set [11] relates to CCRF-CEM. The experiment in a line: (§9) Antiviral test was performed against HIV (LAV strain) on CEM cells using 30 tissue culture infectious units. T. The data set is classed as functional, Homo sapiens. The procedure, abridged:
as §1

Data set [12] concerns Mo. Described as §6. The data set is classed as functional. Particulars: Homo sapiens, read-out: ID50 (the source's name). An outline of the steps:
as §7

In data set [13] the test system is U-937. The description is as §4. The data set is classed as functional. Particulars: Homo sapiens, read-out: ID50 (the source's name).
Data set [14] is filed under the species Homo sapiens. The data set can be described thus: Bone marrow toxicity was measured against human colony forming units-granulocyte monocyte (CFU-GM), concentration is 1.0 uM. An outline of the steps:
as §8

Data set [15] concerns CCRF-CEM. The data set can be described thus: Cellular toxicity was measured in CEM cells after 8 days. The data set is classed as functional, Homo sapiens.
For data set [16], the system named is PBL. The data set can be described thus: (§10) In vitro antiviral activity against PBL cell lines. The data set is classed as functional. Particulars: Homo sapiens, read-out: ID50 (the source's name).
For data set [17], the system named is T-cell. The experiment in a line: (§11) In vitro antiviral activity against T-cells. The data set is classed as functional. To be noted: Homo sapiens, read-out: ID50 (the source's name). The procedure, abridged:
as §3

The subject of data set [18] is CCRF-CEM. The description is as §9. The format is functional. Particulars: Homo sapiens, read-out: ID50 (the source's name). An outline of the steps:
as §1

Data set [19] is described as follows: (§12) In vitro antiviral activity against (monocyte macrophages) cell lines. The data set is classed as functional. Particulars: Homo sapiens; read-out: ID50 (the source's name). An outline of the steps:
as §7

Data set [20] concerns T-cell. Described as §11. The data set is classed as functional, Homo sapiens. The procedure, abridged:
as §3

Data set [21] relates to CCRF-CEM. The data set can be described thus: (§13) In vitro antiviral activity against CEM cell lines. The format is functional. To be noted: Homo sapiens, read-out: ID50 (the source's name). An outline of the steps:
as §1

Data set [22] has as its system CCRF-CEM. The data set is described as §13. The data set is classed as functional, Homo sapiens. The procedure, abridged:
as §1

The test system of data set [23] is PBL. Described as §10. The format is functional, Homo sapiens.
The subject of data set [24] is U-937. The data set can be described thus: (§14) In vitro antiviral activity against U937 cell lines. The data set is classed as functional. To be noted: Homo sapiens, read-out: ID50 (the source's name).
Data set [25] is described as follows: as §12. The data set is classed as functional, Homo sapiens. An outline of the steps:
as §7

Data set [26] relates to U-937. The description is as §14. The data set is classed as functional, Homo sapiens.

For `Cc1cn([C@@H]2O[C@H](CO)C=C2F)c(=O)[nH]c1=O`, in the data set on CCRF-CEM [1], the “cytotoxic concentration in CEM cells” value worked out at 9.7 µg/mL. The IC50 with CCRF-CEM [2] is above 25 µg/mL.

With `Cc1cn([C@@H]2O[C@H](CO)[C@@H](N=[N+]=[N-])[C@H]2F)c(=O)[nH]c1=O`, the “cytotoxic concentration in CEM cells” value in the data set on CCRF-CEM [1] is 2.6 µg/mL. Besides, in the data set with CCRF-CEM [2], the IC50 is above 28.5 µg/mL.

In the data set on CCRF-CEM [3], `Cc1cn([C@@H]2O[C@H](CO)C[C@H]2F)c(=O)[nH]c1=O` gave a TCID50 above 25 µg/mL. For the same compound, the IC50 in the data set with CCRF-CEM [2] is above 25 µg/mL.

Turning to `Nc1ccn([C@@H]2O[C@H](CO)C[C@@H]2F)c(=O)n1`, the TCID50 in the data set with T-cell [4] came out at 10 µg/mL; in the data set on U-937 [5], 7.7 µg/mL; in the data set with PBL [6], 11 µg/mL; with Mo [7], 3.3 µg/mL. In addition, the IC50 in the data set with PBL [8] is below 2 µg/mL; with T-cell [9] it was 0.33 µg/mL (≈ 1.44 µM); in the data set with CCRF-CEM [2], 2.3 µg/mL (≈ 10 µM); in the data set on Mo [12], 1 µg/mL (≈ 4.36 µM); with U-937 [13] it was 0.14 µg/mL (≈ 0.611 µM). Moreover, the “cytotoxic concentration in CEM cells” value in the data set with CCRF-CEM [1] was >23 µg/mL and 61.9 µg/mL. Besides, the Toxicity was 0 in the data set filed under Homo sapiens [10] and 37.6 in the data set filed under Homo sapiens [14]. The compound also showed an ID50 in the data set with CCRF-CEM [11] of 0.9 µg/mL (≈ 3.93 µM).

As for `Nc1ccn([C@@H]2O[C@H](CO)C=C2F)c(=O)n1`, the IC50 with CCRF-CEM [2] came out at 1.3 µg/mL (≈ 5.72 µM). The ID50 in the data set with CCRF-CEM [11] was 10.9 µg/mL (≈ 48 µM).

Regarding `O=c1ccn(C2OC(CO)CC2F)c(=O)[nH]1` (stereo not drawn), the “cytotoxic concentration in CEM cells” value with CCRF-CEM [1] came out at 57 µg/mL. Besides, in the data set on CCRF-CEM [2], the IC50 was above 10 µg/mL.

Regarding `Nc1ccn([C@H]2CC[C@@H](CO)O2)c(=O)n1` [ZALCITABINE], the TCID50 with CCRF-CEM [15] was 1.3 µg/mL. Further, in the data set with CCRF-CEM [2], the IC50 came to 0.007 µg/mL (≈ 0.0331 µM).

Consider `Cc1cn([C@H]2C[C@H](N=[N+]=[N-])[C@@H](CO)O2)c(=O)[nH]c1=O` [ZIDOVUDINE], for which the IC50 in the data set on PBL [16] came to 0.3 ng/mL (≈ 0.00112 µM); in the data set on T-cell [17], 0.033 µg/mL (≈ 0.123 µM); in the data set on CCRF-CEM [18], 0.53 µg/mL (≈ 1.98 µM); in data set [19], 0.1 µg/mL (≈ 0.374 µM); in the data set with CCRF-CEM [21], 0.03 µg/mL (≈ 0.112 µM); in the data set on U-937 [24], 0.03 µg/mL (≈ 0.112 µM). In the data set with CCRF-CEM [2], the IC50 came out at 0.08 µg/mL (≈ 0.299 µM). For the same compound, the TCID50 with T-cell [20] was 100 µg/mL; with CCRF-CEM [22], above 3 µg/mL; with PBL [23] it was 3 µg/mL; in [25] it was 10 µg/mL; in the data set with U-937 [26], 7.5 µg/mL. The compound also registered a Toxicity in the data set filed under Homo sapiens [10] of 23.6.
